Experimental data as given in ChEMBL document CHEMBL4364329, “Prodrug Activation by a Viral Protease: Evaluating Combretastatin Peptide Hybrids To Selectively Target Infected Cells” (ACS Med Chem Lett, 2019).
Non-standard residues stand in square brackets, D forms with d. Residues, ends and D or L forms follow the SMILES beside them. ξ: configuration not given here. *: point of attachment. X1 = COc1ccc(/C=C\c2cc(OC)c(OC)c(OC)c2)cc1N*; 2Abz = Nc1ccccc1C(=O)O; ξNle = CCCCC(N)C(=O)O; Bz = O=C(c1ccccc1)*

Assays:
Genome polyprotein [1] = biological target: T1, Genome polyprotein (dengue virus type 2, UniProt P29990); assay: Inhibition of Dengue virus NS2B-NS3 protease using FRET Abz-Nle-Lys-Arg-Arg-Ser-3-(NO2)Tyr as substrate
Trypsin = Trypsin (Homo sapiens, UniProt P07477+P07478+P35030); assay: Prodrug activation assessed as trypsin (unknown origin)-mediated compound hydrolysis in TRIS buffer at pH 9 at 100 uM incubated for 2 hrs; format: protein assay; conditions: pH 9, 2 h
dengue virus type 2 [2] = assay: Antiviral activity against wild type Dengue virus serotype 2 infected in human HuH7 cells assessed as reduction in viral titer at 25 uM measured after 24 hrs by Cell-Titer Glo luminescent assay relative to control; format: functional; conditions: Huh-7, 24 h
In short: (§1)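 Cells treated 24 h before titer readout; virus-containing supernatant split into duplicates, plaques counted and averaged, reduction calculated versus untreated blank; single-point experiment.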

Genome polyprotein [3] = biological target: T1, Genome polyprotein; assay: Inhibition of Dengue virus serotype 2 NS2B-NS3 protease expressed in Escherichia coli BL21 lambda (DE3) cells preincubated with enzyme for 15 mins followed by 2-Abz-Nle-Lys-Arg-Arg-Ser-(3-NO2)-Tyr-NH2 FRET substrate addition measured for 15 mins by fluorescence analysis
Zika virus [4] = assay: Antiviral activity against Zika virus infected in human HuH7 cells assessed as reduction in viral titer at 50 uM measured after 24 hrs by Cell-Titer Glo luminescent assay relative to control; format: functional; conditions: Huh-7, 24 h; in short: as §1
[5] = Cytotoxicity against human HuH7 cells assessed as reduction in cell viability measured after 24 hrs by cell titer blue assay; format: cell-based, Huh-7
[6] = Cytotoxicity against human HeLa cells assessed as reduction in cell viability measured after 72 hrs by cell titer blue assay; format: cell-based
[7] = Cytotoxicity against human HuH7 cells assessed as reduction in cell viability measured after 72 hrs by cell titer blue assay; format: cell-based, Huh-7
[8] = Ratio of compound CC50 to CA4 CC50 for human HuH7 cells measured after 72 hrs by cell titer blue assay; format: ADME, cell-based, Huh-7
HeLa [9] = assay: Ratio of compound CC50 to CA4 CC50 for human HeLa cells measured after 72 hrs by cell titer blue assay; format: ADME, cell-based
Genome polyprotein [10] = biological target: T1, Genome polyprotein; assay: Prodrug activation assessed as Dengue virus serotype 2 NS2B-NS3 protease expressed in Escherichia coli BL21 lambda (DE3) cells-mediated compound hydrolysis in TRIS buffer at pH 9 at 500 uM incubated for 2 hrs by HPLC-UV analysis; conditions: dengue virus type 2, pH 9, 2 h
In short: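 DENV protease at 1 μM with substrate at 500 μM in pH 9 buffer, incubated 2 h at 37 °C; fraction hydrolysed determined, triplicate wells.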

HeLa [11] = assay: Cytotoxicity against human HeLa cells assessed as cell doubling time by cell titer blue assay; format: cell-based
dengue virus type 2 [12] = assay: Antiviral activity against wild type Dengue virus serotype 2 infected in human HuH7 cells assessed as reduction in viral titer measured after 24 hrs by Cell-Titer Glo luminescent assay; format: functional, organism-based; conditions: Huh-7, 24 h
Zika virus [13] = assay: Antiviral activity against Zika virus infected in human HuH7 cells assessed as reduction in viral titer at 5 uM measured after 24 hrs by Cell-Titer Glo luminescent assay relative to control; format: functional; conditions: Huh-7, 24 h
In short: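 Readout began after 24 h. This was a single-point experiment. Virus-containing supernatant was aliquoted in duplicate, plaques were counted and averaged, and reduction was calculated against an untreated blank.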

Huh-7 [14] = assay: Cytotoxicity against human HuH7 cells assessed as induction of mitosis after 24 hrs; format: cell-based; conditions: huh-7, 24 h
Huh-7 [15] = assay: Cytotoxicity against human HuH7 cells assessed as cell doubling time by cell titer blue assay; format: cell-based

Row | SMILES | IC50 (Genome polyprotein [1]) | Drug metabolism (Trypsin) | inhibition at 25 µM (dengue virus type 2 [2]) | IC50 (Genome polyprotein [3]) | inhibition at 50 µM (Zika virus [4]) | CC50 at 24 h [5] | CC50 at 72 h [6] | CC50 at 72 h [7] | selectivity ratio at 72 h [8] | Ratio (HeLa [9]) | Drug metabolism (Genome polyprotein [10]) | Time (HeLa [11]) | EC50 (dengue virus type 2 [12]) | inhibition at 5 µM (Zika virus [13]) | Activity (Huh-7 [14]) | Time (Huh-7 [15])
1 | COc1ccc(/C=C\c2cc(OC)c(OC)c(OC)c2)cc1NC(=O)[C@H](CCCNC(=N)N)NC(=O)[C@@H](N)CCCNC(=N)N | 6.3 µM | – | – | – | – | – | – | – | – | – | – | – | – | – | – | –
2 | COc1ccc(/C=C\c2cc(OC)c(OC)c(OC)c2)cc1NC(=O)[C@H](CO)NC(=O)[C@H](CCCNC(=N)N)NC(=O)[C@H](CCCNC(=N)N)NC(=O)c1ccccc1 | – | Metabolite_Detected | 51% | 25 µM | 92% | > 100 µM | 0.0292 µM | 0.0231 µM | 20 to 2000 | 20 to 2000 | 3.4% | – | – | – | – | –
3 | COc1ccc(/C=C\c2cc(OC)c(OC)c(OC)c2)cc1NC(=O)[C@H](CO)NC(=O)[C@H](CCCNC(=N)N)NC(=O)[C@H](CCCCN)NC(=O)c1ccccc1 | – | – | 61% | – | – | 77.9 µM | 0.0618 µM | 0.134 µM | 20 to 2000 | 20 to 2000 | 6.3% | – | – | – | – | –
4 | COc1ccc(/C=C\c2cc(OC)c(OC)c(OC)c2)cc1NC(=O)[C@H](C)NC(=O)[C@H](CCCNC(=N)N)NC(=O)[C@H](CCCNC(=N)N)NC(=O)c1ccccc1 | – | – | 57% | – | – | 111 µM | 0.0657 µM | 0.191 µM | 20 to 2000 | 20 to 2000 | 36% | – | – | – | – | –
5 | COc1ccc(/C=C\c2cc(OC)c(OC)c(OC)c2)cc1NC(=O)CN | – | – | 69% | – | – | 173 µM | 0.0377 µM | 0.0269 µM | 20 to 2000 | 20 to 2000 | Metabolite_Notdetected | – | – | – | – | –
6 | COc1ccc(/C=C\c2cc(OC)c(OC)c(OC)c2)cc1NC(=O)CNC(=O)CNC(=O)[C@H](CCCNC(=N)N)NC(=O)[C@H](CCCNC(=N)N)NC(=O)c1ccccc1 (Bz-RRGG-X1) | – | Metabolite_Detected | 55% | – | – | 59.7 µM | 0.0195 µM | 0.024 µM | 20 to 2000 | 20 to 2000 | 42% | – | – | – | – | –
7 | COc1ccc(/C=C\c2cc(OC)c(OC)c(OC)c2)cc1O [COMBRETASTATIN A4] | – | – | – | – | – | 38.3 µM | 0.000428 µM | 0.00105 µM | – | – | Metabolite_Notdetected | 24 h | 0.87 µM | 70% | Toxic | 48 h
8 | COc1ccc(/C=C\c2cc(OC)c(OC)c(OC)c2)cc1NC(=O)CCNC(=O)[C@H](CCCNC(=N)N)NC(=O)[C@H](CCCNC(=N)N)NC(=O)c1ccccc1 | – | – | 57% | – | – | 190 µM | 0.952 µM | 0.156 µM | 20 to 2000 | 20 to 2000 | 6.7% | – | – | – | – | –
9 | COc1ccc(/C=C\c2cc(OC)c(OC)c(OC)c2)cc1NC(=O)CNC(=O)[C@H](CCCNC(=N)N)NC(=O)[C@H](CCCNC(=N)N)NC(=O)c1ccccc1 | – | – | 84% | – | – | 88.6 µM | 0.0072 µM | 0.0266 µM | 20 to 2000 | 20 to 2000 | 39% | – | – | – | – | –
10 | COc1ccc(/C=C\c2cc(OC)c(OC)c(OC)c2)cc1N | – | – | 66% | – | – | > 100 µM | 0.00147 µM | 0.00393 µM | 20 to 2000 | 20 to 2000 | Metabolite_Notdetected | – | – | 84% | – | –
11 | COc1ccc(/C=C\c2cc(OC)c(OC)c(OC)c2)cc1NC(=O)[C@H](C)N | – | – | 64% | – | – | 123 µM | 0.00669 µM | 0.00603 µM | 20 to 2000 | 20 to 2000 | Metabolite_Notdetected | – | – | – | – | –
12 | COc1ccc(/C=C\c2cc(OC)c(OC)c(OC)c2)cc1NC(=O)[C@H](C)NC(=O)[C@H](CCCNC(=N)N)NC(=O)[C@H](CCCCN)NC(=O)c1ccccc1 | – | – | 69% | – | – | > 100 µM | 0.0246 µM | 0.0716 µM | 20 to 2000 | 20 to 2000 | 5.2% | – | – | – | – | –
13 | CCCCC(NC(=O)c1ccccc1N)C(=O)N[C@@H](CCCCN)C(=O)N[C@@H](CCCNC(=N)N)C(=O)N[C@@H](CCCNC(=N)N)C(=O)N[C@@H](CO)C(=O)N[C@@H](Cc1ccc(O)cc1)C(N)=O (stereo partly drawn) (H-[2Abz][ξNle]KRRSY-NH2) | – | – | – | – | – | – | – | – | – | – | 94% | – | – | – | – | –
14 | COc1ccc(/C=C\c2cc(OC)c(OC)c(OC)c2)cc1NC(=O)CNC(=O)[C@H](CCCNC(=N)N)NC(=O)[C@H](CCCCN)NC(=O)c1ccccc1 | – | – | 53% | – | – | > 100 µM | 0.0782 µM | 0.172 µM | 20 to 2000 | 20 to 2000 | 32% | – | – | – | – | –
